The source made the active and inactive calls. The calls are words filed in the database; no cut-off is given here.
Tests used:
Mus musculus [1] = assay: The compound was tested in vivo for photosensitizing efficacy in DBA/2 Mice transplanted with SMT/F tumors and the activity is expressed as % response (1-5 days) 3 hours post injection at 2.5 mg/kg concentration; assay type: functional
Outline: (§1)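 Female DBA/2 HA-DD mice, 5-7 weeks old. A 1 mm SMT-F tumor piece from a donor was trocar-implanted subcutaneously in the axilla. At about 5 mm tumor diameter, sensitizer in 1% Tween 80/water was given iv; dose was based on extinction coefficient. At 3 or 24 h after injection, restrained mice had the tumor lit with 135 J/cm2 laser light at the in vivo long-wavelength maximum. Tumor response was followed to day 30; six mice/group.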

Mus musculus [2] = assay: The compound was tested in vivo for photosensitizing efficacy in DBA/2 Mice transplanted with SMT/F tumors and the activity is expressed as % response (21-25 days) 3 hours post injection at 2.5 mg/kg concentration; assay type: functional; outline: as §1
Mus musculus [3] = assay: The compound was tested in vivo for photosensitizing efficacy in DBA/2 Mice transplanted with SMT/F tumors and the activity is expressed as % response (6-10 days) 3 hours post injection at 1 mg/kg concentration; No response; assay type: functional, organism-based; parameters: dose 1 mg/kg; outline: as §1
Mus musculus [4] = assay: The compound was tested in vivo for photosensitizing efficacy in DBA/2 Mice transplanted with SMT/F tumors and the activity is expressed as % response (6-10 days) 3 hours post injection at 2.5 mg/kg concentration; assay type: functional; outline: as §1
Mus musculus [5] = assay: The compound was tested in vivo for photosensitizing efficacy in DBA/2 Mice transplanted with SMT/F tumors and the activity is expressed as % response (11-15 days) 3 hours post injection at 2.5 mg/kg concentration; assay type: functional; outline: as §1
Mus musculus [6] = assay: The compound was tested in vivo for photosensitizing efficacy in DBA/2 Mice transplanted with SMT/F tumors and the activity is expressed as % response (26-30 days) 3 hours post injection at 1 mg/kg concentration; No response; assay type: functional, organism-based; parameters: dose 1 mg/kg; outline: as §1
Mus musculus [7] = assay: The compound was tested in vivo for photosensitizing efficacy in DBA/2 Mice transplanted with SMT/F tumors and the activity is expressed as % response (6-10 days) 3 hours post injection at 5.0 mg/kg concentration; assay type: functional; outline: as §1
Albumin [8] = molecular target: T1, Albumin (Homo sapiens, UniProt P02768); assay: Binding affinity against Human serum albumin(Site II).
Outline: (§2)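 Fluorometric titration: HSA and sensitizer fixed at 1 × 10^-6 mol/L. Site probe varied 4 × 10^-7 to 2 × 10^-6 mol/L: DNSA for site I, read at 472 nm; DP for site II, read at 476 nm; excitation 340 nm. Incubated 4 °C, pH 7.0, 4 h, dark. Bound probe taken from standard curves of free probe (water) and HSA-bound probe (2.5 × 10^-5 mol/L HSA).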

Mus musculus [9] = assay: The compound was tested in vivo for photosensitizing efficacy in DBA/2 Mice transplanted with SMT/F tumors and the activity is expressed as % response (21-25 days) 3 hours post injection at 5.0 mg/kg concentration; No response; assay type: functional, organism-based; parameters: dose 5 mg/kg; outline: as §1
Mus musculus [10] = assay: The compound was tested in vivo for photosensitizing efficacy in DBA/2 Mice transplanted with SMT/F tumors and the activity is expressed as % response (26-30 days) 3 hours post injection at 2.5 mg/kg concentration; assay type: functional; outline: as §1
Albumin [11] = molecular target: T1, Albumin; assay: Binding affinity against Human serum albumin(Site I).; outline: as §2
Mus musculus [12] = assay: The compound was tested in vivo for photosensitizing efficacy in DBA/2 Mice transplanted with SMT/F tumors and the activity is expressed as % response (11-15 days) 3 hours post injection at 1 mg/kg concentration; No response; assay type: functional, organism-based; parameters: dose 1 mg/kg; outline: as §1
Mus musculus [13] = assay: The compound was tested in vivo for photosensitizing efficacy in DBA/2 Mice transplanted with SMT/F tumors and the activity is expressed as % response (16-20 days) 3 hours post injection at 5.0 mg/kg concentration; assay type: functional; outline: as §1
Mus musculus [14] = assay: The compound was tested in vivo for photosensitizing efficacy in DBA/2 Mice transplanted with SMT/F tumors and the activity is expressed as % response (1-5 days) 3 hours post injection at 2 1 mg/kg concentration; No response; assay type: functional, organism-based; parameters: dose 1 mg/kg; conditions: at 1 mg/kg; outline: as §1
Mus musculus [15] = assay: The compound was tested in vivo for photosensitizing efficacy in DBA/2 Mice transplanted with SMT/F tumors and the activity is expressed as % response (16-20 days) 3 hours post injection at 2.5 mg/kg concentration; assay type: functional; outline: as §1
Mus musculus [16] = assay: The compound was tested in vivo for photosensitizing efficacy in DBA/2 Mice transplanted with SMT/F tumors and the activity is expressed as % response (21-25 days) 3 hours post injection at 1 mg/kg concentration; No response; assay type: functional, organism-based; parameters: dose 1 mg/kg; outline: as §1
Mus musculus [17] = assay: The compound was tested in vivo for photosensitizing efficacy in DBA/2 Mice transplanted with SMT/F tumors and the activity is expressed as % response (26-30 days) 3 hours post injection at 5.0 mg/kg concentration; No response; assay type: functional, organism-based; parameters: dose 5 mg/kg; outline: as §1
Mus musculus [18] = assay: The compound was tested in vivo for photosensitizing efficacy in DBA/2 Mice transplanted with SMT/F tumors and the activity is expressed as % response (11-15 days) 3 hours post injection at 5.0 mg/kg concentration; assay type: functional; outline: as §1
Mus musculus [19] = assay: The compound was tested in vivo for photosensitizing efficacy in DBA/2 Mice transplanted with SMT/F tumors and the activity is expressed as % response (1-5 days) 3 hours post injection at 5.0 mg/kg concentration; assay type: functional; outline: as §1
Mus musculus [20] = assay: The compound was tested in vivo for photosensitizing efficacy in DBA/2 Mice transplanted with SMT/F tumors and the activity is expressed as % response (16-20 days) 3 hours post injection at 1 mg/kg concentration; No response; assay type: functional, organism-based; parameters: dose 1 mg/kg; outline: as §1

T1 sequence (P02768 whole entry): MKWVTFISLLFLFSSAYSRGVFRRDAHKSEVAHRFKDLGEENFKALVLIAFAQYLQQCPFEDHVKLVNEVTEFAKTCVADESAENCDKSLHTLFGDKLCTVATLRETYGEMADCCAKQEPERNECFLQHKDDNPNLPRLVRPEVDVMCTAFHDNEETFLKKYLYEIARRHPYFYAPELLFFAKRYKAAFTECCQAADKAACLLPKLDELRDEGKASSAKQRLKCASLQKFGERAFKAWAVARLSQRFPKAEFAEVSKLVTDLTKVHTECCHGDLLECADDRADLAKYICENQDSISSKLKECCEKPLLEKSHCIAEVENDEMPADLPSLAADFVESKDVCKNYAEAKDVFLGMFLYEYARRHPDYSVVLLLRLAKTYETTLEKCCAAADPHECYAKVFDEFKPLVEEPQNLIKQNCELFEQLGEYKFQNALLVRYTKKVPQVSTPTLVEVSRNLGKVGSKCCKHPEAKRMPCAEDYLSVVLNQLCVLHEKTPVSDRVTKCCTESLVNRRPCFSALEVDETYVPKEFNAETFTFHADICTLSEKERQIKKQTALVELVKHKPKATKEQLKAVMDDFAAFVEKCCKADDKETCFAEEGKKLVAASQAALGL

With `CCc1c(C)c2[nH]c1cc1[nH]c(cc3nc4c(c5nc(c2C=O)[C@@H](C)[C@@H]5CCC(=O)OC)CCC4=C3C)C(=O)C1(C)CC` (stereo not given in full) the Response (Mus musculus [1]) was 100%, the Response (Mus musculus [2]) was 60% and the Response (Mus musculus [3]) was “inactive”. The Response (Mus musculus [4]) was 100%, the Response (Mus musculus [5]) was 80% and the Response (Mus musculus [6]) was “inactive”. The Response (Mus musculus [7]) was 60%, the Binding constant (Albumin [8]) was 500000 l M-1 and the Response (Mus musculus [9]) was “inactive”. For the same compound, the Response (Mus musculus [10]) was 20%, the Binding constant (Albumin [11]) was 500000 l M-1 and the Response (Mus musculus [12]) was “inactive”. For the same compound, the Response (Mus musculus [13]) was 0%, the Response (Mus musculus [14]) was “inactive” and the Response (Mus musculus [15]) was 60%. The Response (Mus musculus [16]) was “inactive”, the Response (Mus musculus [17]) was “inactive” and the Response (Mus musculus [18]) was 60%. The Response (Mus musculus [19]) was 100% and the Response (Mus musculus [20]) was “inactive”.
